# Test results as given in publication PMC11298890 (iScience, 2024).
# Read-outs that look alike come from different tables or passages of the source.
# What was measured:
# PfPRS [1] = target: T1, PfPRS (Plasmodium falciparum, UniProt Q8I5R7); assay: Microscale thermophoresis; type: binding; settings: for Kd: Kd-Pf
# T1 sequence (Q8I5R7 250-746 limits assumed): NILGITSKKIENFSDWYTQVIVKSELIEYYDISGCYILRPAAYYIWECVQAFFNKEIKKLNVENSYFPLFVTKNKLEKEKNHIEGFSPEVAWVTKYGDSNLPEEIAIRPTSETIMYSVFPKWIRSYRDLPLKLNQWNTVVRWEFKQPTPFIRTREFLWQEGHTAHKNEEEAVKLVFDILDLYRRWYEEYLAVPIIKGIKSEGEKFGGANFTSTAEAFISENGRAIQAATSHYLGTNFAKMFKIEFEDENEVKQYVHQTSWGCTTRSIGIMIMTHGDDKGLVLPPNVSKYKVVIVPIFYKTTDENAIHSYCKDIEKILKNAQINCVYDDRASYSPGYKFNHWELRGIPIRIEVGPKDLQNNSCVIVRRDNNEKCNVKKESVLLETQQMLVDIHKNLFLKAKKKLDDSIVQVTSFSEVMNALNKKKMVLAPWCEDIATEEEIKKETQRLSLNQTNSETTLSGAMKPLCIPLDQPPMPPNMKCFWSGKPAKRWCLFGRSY
# Procedure, shortened: (§1)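 Recombinant tag-cleaved PRS (affinity, heparin and gel-filtration purified) labelled on lysines with Red-NHS 2nd-generation dye and held at 100 nM. Kd from MST; two independent replicates.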
# HsPRS [2] = target: T2, HsPRS (Homo sapiens, UniProt P07814); type: binding
# T2 sequence (P07814 1007-1512 limits assumed): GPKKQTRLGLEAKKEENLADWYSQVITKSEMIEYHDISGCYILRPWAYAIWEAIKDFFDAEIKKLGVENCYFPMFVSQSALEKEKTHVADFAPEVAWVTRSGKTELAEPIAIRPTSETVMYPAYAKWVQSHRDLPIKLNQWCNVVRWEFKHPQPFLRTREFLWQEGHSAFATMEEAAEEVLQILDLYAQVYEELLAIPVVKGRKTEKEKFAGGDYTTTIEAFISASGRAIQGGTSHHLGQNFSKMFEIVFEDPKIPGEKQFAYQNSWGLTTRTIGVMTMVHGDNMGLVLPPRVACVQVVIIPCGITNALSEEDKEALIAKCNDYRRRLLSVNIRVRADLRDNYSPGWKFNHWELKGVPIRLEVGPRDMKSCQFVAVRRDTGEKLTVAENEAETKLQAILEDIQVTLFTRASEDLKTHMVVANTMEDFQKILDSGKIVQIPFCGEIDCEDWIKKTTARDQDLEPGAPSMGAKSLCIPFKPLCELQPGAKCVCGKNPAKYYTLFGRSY
# [3] = system: Plasmodium falciparum 3D7; assay: Asexual blood stage parasite growth inhibition; type: cell-based; settings: 3D7, 48 h, read-out: Pf-EC50 (ABS), Pf 3D7, 48 h
# HsPRS [4] = target: T2, HsPRS; assay: Aminoacylation activity inhibition assay; type: biochemical
# HsPRS [5] = target: T2, HsPRS; assay: Microscale thermophoresis; type: binding; settings: Kd-Hs
# Procedure, shortened: as §1
# PfPRS [6] = target: T1, PfPRS; assay: Aminoacylation activity inhibition assay; type: biochemical
# PfPRS [7] = target: T1, PfPRS; type: binding; settings: Enzyme:Compound 1:50
# [8] = replicate n = 1, MST, individual replicate 1
# [9] = replicate n = 2, MST, individual replicate 2
compound,measurement,setting,value
"O=C(CC1NCCCC1O)Cn1cnc2cc(Br)c(Cl)cc2c1=O (centres unmarked) [HFG, Halofuginone]",SI-Kd (Hs/Pf),PfPRS [1]; Kd-Hs / Kd-Pf,0.7
same,Kd,PfPRS [1]; [8],74.8 nM
same,Kd,PfPRS [1]; [9],72.9 nM
same,HsPRS ΔTm from Apo Tm,HsPRS [2],61.4 (11.6) °C
same,HsPRS melting temperature (Tm),"HsPRS [2]; enzyme + inhibitor only, no substrate, Enzyme:Compound 1:100",61.4 (11.6) °C
same,EC50,[3],0.2 nM
same,IC50,HsPRS [4],10.9 nM
same,Kd,HsPRS [5]; [8],42.4 nM
same,Kd,HsPRS [5]; [9],61.9 nM
same,IC50,PfPRS [6],2.8 nM
same,SI-IC50 (Hs/Pf),PfPRS [6]; IC50 of the human enzyme divided by that of the plasmodium enzyme,3.9
same,PfPRS melting temperature (Tm),PfPRS [7]; in presence of ATP (2 mM),87.7 °C
same,PfPRS melting temperature (Tm),PfPRS [7]; in presence of L-pro (2 mM),54.7 °C
same,PfPRS melting temperature (Tm),PfPRS [7]; in presence of L-pro + ATP (2 mM),86.6 °C
